# Experimental data: paper PMC13022283 (Scientific Reports, 2026)
# Molecular target: T1, h-NTPDase2 (Homo sapiens, UniProt Q9Y5L3)
# T1 sequence (Q9Y5L3 1-495): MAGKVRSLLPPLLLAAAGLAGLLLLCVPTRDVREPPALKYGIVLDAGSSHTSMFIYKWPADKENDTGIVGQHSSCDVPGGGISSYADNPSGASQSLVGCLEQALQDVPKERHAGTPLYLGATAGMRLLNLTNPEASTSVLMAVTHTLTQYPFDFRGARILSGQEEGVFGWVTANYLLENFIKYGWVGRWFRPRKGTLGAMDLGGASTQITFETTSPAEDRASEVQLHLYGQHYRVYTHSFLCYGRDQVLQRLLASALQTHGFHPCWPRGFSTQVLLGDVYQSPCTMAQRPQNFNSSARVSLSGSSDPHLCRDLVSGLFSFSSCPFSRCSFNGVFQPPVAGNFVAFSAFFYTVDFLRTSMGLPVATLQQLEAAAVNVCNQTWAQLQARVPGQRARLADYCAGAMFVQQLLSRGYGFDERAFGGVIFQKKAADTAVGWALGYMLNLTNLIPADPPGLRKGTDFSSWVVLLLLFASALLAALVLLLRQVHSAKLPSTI
# Test: h-NTPDase activity assay
# Assay type: biochemical
# Settings: not given
row,IC50,Compound
1,0.92 ± 0.17 µM,"O=C(Nc1c(F)cccc1F)c1ccc2ncccc2c1 [Compound 4d, N-(2,6 difluorophenyl)quinoline-6-carboxamide]"
2,6.39 ± 1.07 µM,"Cc1ccc(CNC(=O)c2ccc3ncccc3c2)cc1 [Compound 4c, N-(4-methylbenzyl)quinoline-6-carboxamide]"

# Same assay, conditions: read-out: % Inhibition h-NTPDase2
row,Compound,inhibition at 100 µM
1,"O=C(Nc1ccccc1I)c1ccc2ncccc2c1 [Compound 4h, N-(2-iodophenyl)quinoline-6-carboxamide]",28.3%
2,"O=C(Nc1c(F)cccc1F)c1ccc2ncccc2c1 [Compound 4d, N-(2,6 difluorophenyl)quinoline-6-carboxamide]",80.1%
3,"O=C(Nc1ccccn1)c1ccc2ncccc2c1 [Compound 4g, N-(pyridin-2-yl)quinoline-6-carboxamide]",33.9%
4,"O=C(Nc1ccc(F)cc1F)c1ccc2ncccc2c1 [Compound 4e, N-(2,4 difluorophenyl)quinoline-6-carboxamide]",36.4%
5,"Cc1ccc(F)cc1NC(=O)c1ccc2ncccc2c1 [Compound 4l, N-(5-fluoro 2-methylphenyl)quinoline-6-carboxamide]",41.2%

# Continued, values first:
row,inhibition at 100 µM,Compound
1,18.6%,"O=C(Nc1ccc(I)cc1)c1ccc2ncccc2c1 [Compound 4k, N-(4-Iodophenyl)quinoline-6-carboxamide]"
2,68.4%,"Cc1ccc(CNC(=O)c2ccc3ncccc3c2)cc1 [Compound 4c, N-(4-methylbenzyl)quinoline-6-carboxamide]"
3,26.2%,"O=C(NCc1ccc(F)cc1)c1ccc2ncccc2c1 [Compound 4b, N-(4-fluorobenzyl)quinoline-6-carboxamide]"

# Molecular target: T2, h-NTPDase3 (Homo sapiens, UniProt O75355)
# T2 sequence (O75355 1-529): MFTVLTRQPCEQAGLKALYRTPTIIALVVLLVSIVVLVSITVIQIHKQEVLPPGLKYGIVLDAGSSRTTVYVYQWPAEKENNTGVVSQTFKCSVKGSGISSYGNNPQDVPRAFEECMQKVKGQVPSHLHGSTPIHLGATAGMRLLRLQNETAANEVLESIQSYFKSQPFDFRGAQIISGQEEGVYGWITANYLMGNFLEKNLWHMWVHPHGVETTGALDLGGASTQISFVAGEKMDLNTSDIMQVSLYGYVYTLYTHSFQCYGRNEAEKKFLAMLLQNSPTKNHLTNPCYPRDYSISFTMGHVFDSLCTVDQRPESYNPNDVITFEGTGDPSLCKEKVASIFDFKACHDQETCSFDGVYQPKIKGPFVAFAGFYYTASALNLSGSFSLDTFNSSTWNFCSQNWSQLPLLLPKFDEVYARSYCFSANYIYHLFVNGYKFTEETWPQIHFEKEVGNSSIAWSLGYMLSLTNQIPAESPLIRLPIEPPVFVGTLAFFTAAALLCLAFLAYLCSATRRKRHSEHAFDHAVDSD
# Test: h-NTPDase activity assay
# Assay type: biochemical
# Settings: not given
# Method in brief: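 Human NTPDase1, -2, -3 or -8 came from COS-7 cells transfected with plasmids via Lipofectamine, harvested at 44–48 h, sonicated and cleared of nuclei, with protein measured by Bradford. Enzyme per well was 12, 37, 43 or 63 ng respectively. Compound (0.1 mM final) was pre-incubated 10 min at 37 °C in 50 mM Tris–HCl, 5 mM CaCl2, pH 7.4. The reaction was started with ATP (100 µM), run 15 min, and stopped with malachite green; Pi was read at 630 nm.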
row,Compound,IC50
1,"O=C(Nc1ccccc1I)c1ccc2ncccc2c1 [Compound 4h, N-(2-iodophenyl)quinoline-6-carboxamide]",880 ± 290 nM
2,"O=C(Nc1c(F)cccc1F)c1ccc2ncccc2c1 [Compound 4d, N-(2,6 difluorophenyl)quinoline-6-carboxamide]",820 ± 70 nM
3,"O=C(Nc1ccccn1)c1ccc2ncccc2c1 [Compound 4g, N-(pyridin-2-yl)quinoline-6-carboxamide]",320 ± 50 nM

# Now from value to compound:
row,IC50,Compound
1,670 ± 270 nM,"Cc1ccc(CNC(=O)c2ccc3ncccc3c2)cc1 [Compound 4c, N-(4-methylbenzyl)quinoline-6-carboxamide]"
2,350 ± 170 nM,"O=C(NCc1ccc(F)cc1)c1ccc2ncccc2c1 [Compound 4b, N-(4-fluorobenzyl)quinoline-6-carboxamide]"

# Same assay, conditions: read-out: % Inhibition h-NTPDase3
row,Compound,inhibition at 100 µM
1,"O=C(Nc1ccccc1I)c1ccc2ncccc2c1 [Compound 4h, N-(2-iodophenyl)quinoline-6-carboxamide]",85%
2,"O=C(Nc1c(F)cccc1F)c1ccc2ncccc2c1 [Compound 4d, N-(2,6 difluorophenyl)quinoline-6-carboxamide]",58.4%
3,"O=C(Nc1ccccn1)c1ccc2ncccc2c1 [Compound 4g, N-(pyridin-2-yl)quinoline-6-carboxamide]",81.7%
4,"O=C(Nc1ccc(F)cc1F)c1ccc2ncccc2c1 [Compound 4e, N-(2,4 difluorophenyl)quinoline-6-carboxamide]",40.2%
5,"Cc1ccc(F)cc1NC(=O)c1ccc2ncccc2c1 [Compound 4l, N-(5-fluoro 2-methylphenyl)quinoline-6-carboxamide]",36.1%

# Results, then the compound that gave them:
row,inhibition at 100 µM,Compound
1,38.5%,"O=C(Nc1ccc(I)cc1)c1ccc2ncccc2c1 [Compound 4k, N-(4-Iodophenyl)quinoline-6-carboxamide]"
2,78.4%,"Cc1ccc(CNC(=O)c2ccc3ncccc3c2)cc1 [Compound 4c, N-(4-methylbenzyl)quinoline-6-carboxamide]"
3,67.8%,"O=C(NCc1ccc(F)cc1)c1ccc2ncccc2c1 [Compound 4b, N-(4-fluorobenzyl)quinoline-6-carboxamide]"

# Molecular target: T3, h-NTPDase8 (Homo sapiens, UniProt Q5MY95)
# T3 sequence (Q5MY95 1-495): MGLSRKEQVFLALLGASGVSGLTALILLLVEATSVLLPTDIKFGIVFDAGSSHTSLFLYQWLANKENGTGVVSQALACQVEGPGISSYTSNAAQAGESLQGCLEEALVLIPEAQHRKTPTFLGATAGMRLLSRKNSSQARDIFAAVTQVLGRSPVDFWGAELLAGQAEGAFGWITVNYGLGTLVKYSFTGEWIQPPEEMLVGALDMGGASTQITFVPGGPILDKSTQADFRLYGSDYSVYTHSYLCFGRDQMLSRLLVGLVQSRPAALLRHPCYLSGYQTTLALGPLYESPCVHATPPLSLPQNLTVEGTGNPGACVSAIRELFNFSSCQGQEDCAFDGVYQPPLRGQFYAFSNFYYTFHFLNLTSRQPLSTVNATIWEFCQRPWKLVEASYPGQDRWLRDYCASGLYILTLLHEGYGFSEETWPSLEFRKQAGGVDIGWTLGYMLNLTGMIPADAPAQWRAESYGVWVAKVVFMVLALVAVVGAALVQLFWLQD
# Test: h-NTPDase activity assay
# Assay type: biochemical
# Settings: not given
row,IC50,Compound
1,3290 ± 360 nM,"O=C(Nc1ccccc1I)c1ccc2ncccc2c1 [Compound 4h, N-(2-iodophenyl)quinoline-6-carboxamide]"
2,990 ± 130 nM,"Cc1ccc(CNC(=O)c2ccc3ncccc3c2)cc1 [Compound 4c, N-(4-methylbenzyl)quinoline-6-carboxamide]"
3,440 ± 80 nM,"O=C(NCc1ccc(F)cc1)c1ccc2ncccc2c1 [Compound 4b, N-(4-fluorobenzyl)quinoline-6-carboxamide]"

# Same assay, conditions: read-out: % Inhibition h-NTPDase8, at 100 µM
row,Compound,inhibition at 100 µM
1,"O=C(Nc1ccccc1I)c1ccc2ncccc2c1 [Compound 4h, N-(2-iodophenyl)quinoline-6-carboxamide]",65.6%
2,"O=C(Nc1c(F)cccc1F)c1ccc2ncccc2c1 [Compound 4d, N-(2,6 difluorophenyl)quinoline-6-carboxamide]",33%
3,"O=C(Nc1ccccn1)c1ccc2ncccc2c1 [Compound 4g, N-(pyridin-2-yl)quinoline-6-carboxamide]",20.4%
4,"O=C(Nc1ccc(F)cc1F)c1ccc2ncccc2c1 [Compound 4e, N-(2,4 difluorophenyl)quinoline-6-carboxamide]",39.5%
5,"Cc1ccc(F)cc1NC(=O)c1ccc2ncccc2c1 [Compound 4l, N-(5-fluoro 2-methylphenyl)quinoline-6-carboxamide]",26.1%

# The next lines start with the values.
row,inhibition at 100 µM,Compound
1,27%,"O=C(Nc1ccc(I)cc1)c1ccc2ncccc2c1 [Compound 4k, N-(4-Iodophenyl)quinoline-6-carboxamide]"
2,70.9%,"Cc1ccc(CNC(=O)c2ccc3ncccc3c2)cc1 [Compound 4c, N-(4-methylbenzyl)quinoline-6-carboxamide]"
3,83%,"O=C(NCc1ccc(F)cc1)c1ccc2ncccc2c1 [Compound 4b, N-(4-fluorobenzyl)quinoline-6-carboxamide]"

# Molecular target: T4, h-NPP1 (Homo sapiens, UniProt P22413)
# T4 sequence (P22413 1-925): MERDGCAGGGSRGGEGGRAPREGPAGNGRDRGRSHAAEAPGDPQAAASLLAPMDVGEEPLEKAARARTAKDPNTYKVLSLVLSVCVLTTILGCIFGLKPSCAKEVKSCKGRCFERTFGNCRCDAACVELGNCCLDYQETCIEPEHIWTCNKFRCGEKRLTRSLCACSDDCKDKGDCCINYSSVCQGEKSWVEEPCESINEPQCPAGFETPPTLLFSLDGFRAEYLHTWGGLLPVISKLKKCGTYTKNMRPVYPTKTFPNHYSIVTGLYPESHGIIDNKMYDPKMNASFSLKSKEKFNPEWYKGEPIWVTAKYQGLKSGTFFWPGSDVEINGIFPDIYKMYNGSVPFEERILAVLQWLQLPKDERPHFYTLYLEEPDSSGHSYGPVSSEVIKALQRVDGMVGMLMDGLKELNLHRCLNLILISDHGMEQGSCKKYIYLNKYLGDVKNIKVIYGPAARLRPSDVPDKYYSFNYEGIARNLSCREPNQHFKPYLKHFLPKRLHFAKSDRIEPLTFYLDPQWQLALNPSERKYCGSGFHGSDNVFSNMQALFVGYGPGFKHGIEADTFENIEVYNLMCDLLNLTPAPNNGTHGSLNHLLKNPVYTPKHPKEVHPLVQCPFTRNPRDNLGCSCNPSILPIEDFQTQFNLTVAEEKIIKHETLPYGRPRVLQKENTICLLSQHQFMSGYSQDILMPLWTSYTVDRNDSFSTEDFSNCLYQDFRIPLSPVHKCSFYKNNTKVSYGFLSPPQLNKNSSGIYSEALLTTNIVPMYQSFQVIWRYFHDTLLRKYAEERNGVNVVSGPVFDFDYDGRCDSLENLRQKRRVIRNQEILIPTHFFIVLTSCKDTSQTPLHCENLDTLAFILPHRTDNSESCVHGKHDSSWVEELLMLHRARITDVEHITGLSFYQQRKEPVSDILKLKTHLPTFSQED
# Test: h-NPP1 activity assay
# Assay type: biochemical
# Settings: not given
row,IC50,Compound
1,110 ± 20 nM,"O=C(Nc1ccc(I)cc1)c1ccc2ncccc2c1 [Compound 4k, N-(4-Iodophenyl)quinoline-6-carboxamide]"
2,730 ± 90 nM,"O=C(Nc1c(F)cccc1F)c1ccc2ncccc2c1 [Compound 4d, N-(2,6 difluorophenyl)quinoline-6-carboxamide]"

# Same assay, conditions: read-out: % Inhibition h-NPP1
row,Compound,inhibition at 100 µM
1,"O=C(Nc1ccccc1I)c1ccc2ncccc2c1 [Compound 4h, N-(2-iodophenyl)quinoline-6-carboxamide]",33.9%
2,"O=C(Nc1c(F)cccc1F)c1ccc2ncccc2c1 [Compound 4d, N-(2,6 difluorophenyl)quinoline-6-carboxamide]",54.5%
3,"O=C(Nc1ccccn1)c1ccc2ncccc2c1 [Compound 4g, N-(pyridin-2-yl)quinoline-6-carboxamide]",43.7%
4,"O=C(Nc1ccc(F)cc1F)c1ccc2ncccc2c1 [Compound 4e, N-(2,4 difluorophenyl)quinoline-6-carboxamide]",34.6%
5,"Cc1ccc(F)cc1NC(=O)c1ccc2ncccc2c1 [Compound 4l, N-(5-fluoro 2-methylphenyl)quinoline-6-carboxamide]",29.4%

# Second part, the compound after the results:
row,inhibition at 100 µM,Compound
1,67.7%,"O=C(Nc1ccc(I)cc1)c1ccc2ncccc2c1 [Compound 4k, N-(4-Iodophenyl)quinoline-6-carboxamide]"
2,45.2%,"Cc1ccc(CNC(=O)c2ccc3ncccc3c2)cc1 [Compound 4c, N-(4-methylbenzyl)quinoline-6-carboxamide]"
3,44.8%,"O=C(NCc1ccc(F)cc1)c1ccc2ncccc2c1 [Compound 4b, N-(4-fluorobenzyl)quinoline-6-carboxamide]"

# System: not listed separately
# Test: MTT assay
# Assay type: cell-based, human
# Settings: human, MCF-7 breast cancer cells, % Cytotoxicity ± SD, MCF-7, 100 μM
row,Compound,"cytotoxicity at 24 h, 100 µM"
1,"O=C(Nc1ccccc1I)c1ccc2ncccc2c1 [Compound 4h, N-(2-iodophenyl)quinoline-6-carboxamide]",49.7 ± 2.17%
2,"O=C(Nc1ccc(I)cc1)c1ccc2ncccc2c1 [Compound 4k, N-(4-Iodophenyl)quinoline-6-carboxamide]",56.9 ± 16.9%
3,"O=C(Nc1c(F)cccc1F)c1ccc2ncccc2c1 [Compound 4d, N-(2,6 difluorophenyl)quinoline-6-carboxamide]",48 ± 12.7%
4,"O=C(Nc1ccccn1)c1ccc2ncccc2c1 [Compound 4g, N-(pyridin-2-yl)quinoline-6-carboxamide]",47.4 ± 1.8%
5,"Cc1ccc(CNC(=O)c2ccc3ncccc3c2)cc1 [Compound 4c, N-(4-methylbenzyl)quinoline-6-carboxamide]",42.2 ± 0.81%
6,"O=C(Nc1ccc(F)cc1F)c1ccc2ncccc2c1 [Compound 4e, N-(2,4 difluorophenyl)quinoline-6-carboxamide]",14.6 ± 2.48%
7,"Cc1ccc(F)cc1NC(=O)c1ccc2ncccc2c1 [Compound 4l, N-(5-fluoro 2-methylphenyl)quinoline-6-carboxamide]",39.5 ± 15.5%
8,"O=C(NCc1ccc(F)cc1)c1ccc2ncccc2c1 [Compound 4b, N-(4-fluorobenzyl)quinoline-6-carboxamide]",25.1 ± 6.08%

# Same assay, conditions: human, MCF-7 breast cancer cells, % Viability, MCF-7, 100 μM
row,Compound,"viability at 24 h, 100 µM"
1,"O=C(Nc1ccccc1I)c1ccc2ncccc2c1 [Compound 4h, N-(2-iodophenyl)quinoline-6-carboxamide]",50.3%
2,"O=C(Nc1ccc(I)cc1)c1ccc2ncccc2c1 [Compound 4k, N-(4-Iodophenyl)quinoline-6-carboxamide]",43 to 45%
3,"O=C(Nc1c(F)cccc1F)c1ccc2ncccc2c1 [Compound 4d, N-(2,6 difluorophenyl)quinoline-6-carboxamide]",52%
4,"O=C(Nc1ccccn1)c1ccc2ncccc2c1 [Compound 4g, N-(pyridin-2-yl)quinoline-6-carboxamide]",52.6%
5,"Cc1ccc(CNC(=O)c2ccc3ncccc3c2)cc1 [Compound 4c, N-(4-methylbenzyl)quinoline-6-carboxamide]",57.8%
6,"O=C(Nc1ccc(F)cc1F)c1ccc2ncccc2c1 [Compound 4e, N-(2,4 difluorophenyl)quinoline-6-carboxamide]",85.4%
7,"Cc1ccc(F)cc1NC(=O)c1ccc2ncccc2c1 [Compound 4l, N-(5-fluoro 2-methylphenyl)quinoline-6-carboxamide]",60.5%
8,"O=C(NCc1ccc(F)cc1)c1ccc2ncccc2c1 [Compound 4b, N-(4-fluorobenzyl)quinoline-6-carboxamide]",74.9%
